Measured values from ChEMBL document CHEMBL1135551, “N-Acylvanillamides: development of an expeditious synthesis and discovery of new acyl templates for powerful activation of the vanilloid receptor” (J Med Chem, 2002).

Tests used:
[1] = target: T1, Transient receptor potential cation channel subfamily V member 1 (Homo sapiens, UniProt Q8NER1); assay: Percent absolute effect obtained with ionomycin, measured by the entry of [Ca2+] into human embryonic kidney HEK293 cells overexpressing hVR1; format: functional, cell-based
T1 sequence (Q8NER1 whole entry): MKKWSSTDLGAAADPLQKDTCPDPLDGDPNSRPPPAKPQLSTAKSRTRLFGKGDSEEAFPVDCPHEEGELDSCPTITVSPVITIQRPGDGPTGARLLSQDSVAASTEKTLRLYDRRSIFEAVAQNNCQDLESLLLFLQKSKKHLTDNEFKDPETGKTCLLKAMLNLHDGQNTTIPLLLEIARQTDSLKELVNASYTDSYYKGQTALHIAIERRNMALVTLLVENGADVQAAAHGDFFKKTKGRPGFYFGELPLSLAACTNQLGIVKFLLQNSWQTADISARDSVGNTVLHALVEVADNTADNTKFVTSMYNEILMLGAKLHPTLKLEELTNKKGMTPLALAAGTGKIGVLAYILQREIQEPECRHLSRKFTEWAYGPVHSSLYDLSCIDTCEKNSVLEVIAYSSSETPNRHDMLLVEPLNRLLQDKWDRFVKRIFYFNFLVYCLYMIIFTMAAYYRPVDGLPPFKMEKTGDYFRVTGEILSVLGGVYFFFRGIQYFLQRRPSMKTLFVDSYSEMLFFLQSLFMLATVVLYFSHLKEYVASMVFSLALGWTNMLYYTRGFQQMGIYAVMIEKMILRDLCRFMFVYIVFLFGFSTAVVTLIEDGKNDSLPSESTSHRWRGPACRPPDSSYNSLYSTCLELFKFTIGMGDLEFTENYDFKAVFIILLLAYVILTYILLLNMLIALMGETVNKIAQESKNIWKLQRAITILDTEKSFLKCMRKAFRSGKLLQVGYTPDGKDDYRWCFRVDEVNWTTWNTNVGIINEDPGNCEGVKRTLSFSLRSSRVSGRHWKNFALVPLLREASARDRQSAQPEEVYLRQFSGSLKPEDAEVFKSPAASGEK
Procedure, shortened: (§1)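 HEK-293 cells overexpressing human VR1, grown in MEM with nonessential amino acids, 10% FCS, 0.2 mM glutamine at 37 °C; plated on poly-L-lysine a day before. Cells loaded 2 h at 25 °C with 4 µM Fluo-3 methyl ester, washed, trypsinized, suspended in Tyrode pH 7.4 without BSA.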

[2] = target: T1, Transient receptor potential cation channel subfamily V member 1; assay: Concentration necessary to induce a relative half-maximal response measured by the entry of [Ca2+] into human embryonic kidney HEK293 cells overexpressing the human VR1; format: functional, cell-based; procedure, shortened: as §1

COc1cc(CNC(=O)CC[C@H](C)[C@@H]2CC[C@H]3[C@@H]4[C@@H](O)C[C@H]5C[C@@H](O)CC[C@@]5(C)[C@H]4C[C@@H](O)[C@]32C)ccc1O
Response [1]: 5.8%

COc1cc(CNC(=O)C2CC2(C)CCCC(C)CCCC(C)CCCC(C)C)ccc1O (configuration not stated)
Response [1]: 91.2%
EC50 [2]: 2.51 nM

COc1cc(CNC(=O)/C=C(\C)CCC[C@H](C)CCC[C@H](C)CCCC(C)C)ccc1O
Response [1]: 85%
EC50 [2]: 2 nM

COc1cc(CNC(=O)/C=C(C)/C=C/C=C(C)/C=C/C2=C(C)CCCC2(C)C)ccc1O
Response [1]: 92.6%
EC50 [2]: 3.98 nM

COc1cc(CNC(=O)C2C(C(=O)NCc3ccc(O)c(OC)c3)[C@H]3C=C[C@@H]2C3)ccc1O (stereo in doubt; trans)
Response [1]: 37.2%

CCCCCC[C@@H](O)C/C=C\CCCCCCCC(=O)NCc1ccc(O)c(OC)c1
Response [1]: 85%
EC50 [2]: 3.16 nM

CCCCCC[C@H](C/C=C\CCCCCCCC(=O)NCc1ccc(O)c(OC)c1)OC(C)=O
Response [1]: 93.5%

CCCCCCCC/C=C\CCCCCCCC(=O)NCc1ccc(O)c(OC)c1 [OLVANIL]
Response [1]: 67.2%
EC50 [2]: 0.501 nM

COc1cc(CNC(=O)[C@H]2[C@@H](C=C(C)C)C2(C)C)ccc1O
Response [1]: 85%
EC50 [2]: 200 nM

COc1cc(CNC(=O)CCCC/C=C/C(C)C)ccc1O
Response [1]: 65.4%

CCCCCC[C@@H](O)CC1CC1CCCCCCCC(=O)NCc1ccc(O)c(OC)c1 (some centres not stated)
Response [1]: 98%
EC50 [2]: 5.01 nM

COc1cc(CNC(=O)/C=C(\C)CC/C=C(\C)CCC=C(C)C)ccc1O
Response [1]: 79.9%
EC50 [2]: 0.501 nM

CCCCCCC(=O)CCCCCCCCCCC(=O)NCc1ccc(O)c(OC)c1
Response [1]: 67%
EC50 [2]: 6.31 nM

C=CCCCCCCCCC(=O)NCc1ccc(O)c(OC)c1
Response [1]: 85%
EC50 [2]: 2 nM

C=C(C)[C@@H]1CC[C@]2(C(=O)NCc3ccc(O)c(OC)c3)CC[C@]3(C)[C@H](CC[C@@H]4[C@@]5(C)CC[C@H](O)C(C)(C)[C@@H]5CC[C@]43C)[C@@H]12
Response [1]: 88.6%
EC50 [2]: 126 nM

CCCCCCCC[C@H]1C[C@H]1CCCCCCCCCCCC(=O)NCc1ccc(O)c(OC)c1
Response [1]: 91%
EC50 [2]: 79.4 nM

COc1cc(CNC(=O)[C@@]2(C)CCC[C@@]3(C)[C@H]2CC=C2C=C(C(C)C)CC[C@@H]23)ccc1O
Response [1]: 37.5%

CCCCCCCC/C=C\CCCCCCCCCCC(=O)NCc1ccc(O)c(OC)c1
Response [1]: 91.4%
EC50 [2]: 3.16 nM

CCCCC/C=C\C/C=C\C/C=C\C/C=C\CCCC(=O)NCc1ccc(O)c(OC)c1
Response [1]: 74.8%
EC50 [2]: 0.501 nM

COc1cc(CNC(=O)CCCCCCCCCCCCCCCCCCC(=O)NCc2ccc(O)c(OC)c2)ccc1O
Response [1]: 83.4%
EC50 [2]: 501 nM

CCCCCCCC[C@@H]1C[C@@H]1CCCCCCCC(=O)NCc1ccc(O)c(OC)c1
Response [1]: 86.7%
EC50 [2]: 1.26 nM

C=C(C(=O)NCc1ccc(O)c(OC)c1)[C@H]1CC[C@]2(C)CCC[C@](C)(O)[C@H]2C1
Response [1]: 78.9%
EC50 [2]: 200 nM

COc1cc(CNC(=O)[C@]23CC[C@@H](C)[C@H](C)[C@H]2C2=CC[C@@H]4[C@@]5(C)CC[C@H](O)C(C)(C)[C@@H]5CC[C@@]4(C)[C@]2(C)CC3)ccc1O
Response [1]: 14.3%

CCCCCCCCCCCCCCCCCC(=O)NCc1ccc(O)c(OC)c1
Response [1]: 32.4%

COc1cc(CNC(=O)CCCCCCCCC2CC2)ccc1O
Response [1]: 96.2%
EC50 [2]: 3.16 nM

COc1cc(CNC(=O)/C=C(\C)CCC=C(C)C)ccc1O
Response [1]: 70.9%
EC50 [2]: 39.8 nM

CCCCCC/C=C/C#CCCCCCCCC(=O)NCc1ccc(O)c(OC)c1
Response [1]: 70.7%
EC50 [2]: 1.26 nM

COc1cc(CNC(=O)CCCCCCCC/C=C/CCCCCCCCC(=O)NCc2ccc(O)c(OC)c2)ccc1O
Response [1]: 85.7%
EC50 [2]: 1.58 nM

C/C=C/C=C/C(=O)NCc1ccc(O)c(OC)c1
Response [1]: 34.6%

CCCCCC[C@@H](O)CCCCCCCCCCC(=O)NCc1ccc(O)c(OC)c1
Response [1]: 69.7%
EC50 [2]: 5.01 nM

COc1cc(CNC(=O)C2C(C(=O)NCc3ccc(O)c(OC)c3)[C@H]3C=C[C@@H]2C3)ccc1O (stereo in doubt; cis)
Response [1]: 16.4%

C=C(C)[C@H]1CC=C(C(=O)NCc2ccc(O)c(OC)c2)CC1
Response [1]: 74.5%
EC50 [2]: 794 nM

CCCCCCCCC#CCCCCCCCC(=O)NCc1ccc(O)c(OC)c1
Response [1]: 73.7%
EC50 [2]: 12.6 nM
